Bioassay records (PubChem BioAssay)
Most compounds without a hit are left out; they make up all but 1.2% or so of the library.
HCV core dimer: blocks dimerization of HCV core protein; 0.33% of 300,000 active; inhibition, % at 5 µM; TR-FRET GST/Flag-core106 dimerization, 1536-well; AID 1899;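 active means inhibition above the mean of all tested compounds plus 3 SD, set per screening campaign, cut at about 45% in these data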
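Test system: GST/Flag-tagged HCV core106 proteins; Medium: KF-containing HEPES buffer, pH 7.45, DTT, CHAPS, BSA; Times: compound-protein-antibody incubation 4 h at 22.5 °C; Detection: TR-FRET 671 and 617 nm emission; Benchmarks: wells lacking GST-core106 and wells with excess unlabelled core106.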
EBNA-1 inhibitor: blocks EBNA-1 binding to DNA; EBNA-1 DNA binding, fluorescence polarization; inhibition, % at 14.8 µM; 0.34% of 300,000 active; AID 1950; in the data active means inhibition above about 28%
HCV NS3 hel inh: inhibitors of Hepatitis C virus NS3 helicase. inhibition, % at 10.9 µM. NS3 helicase DNA unwinding, Cy5 molecular beacon fluorescence. AID 1800. 0.56% of 290,000 active;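 active means inhibition above the mean of all tested compounds plus 3 SD, set per campaign, cut at about 35% in these data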;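 further: 0% = DMSO wells and 100% = thioflavine S control wells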
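Control set: DMSO versus 110 µM thioflavine S; Material: NS3 helicase fragment of HCV; Measured by: Cy5 fluorescence at 0 and 60 min, beacon hairpin quenching; Read-out basis: percent inhibition from t60/t0 fluorescence ratio; Times: reaction time 60 min, 25 °C; Repeats: single replicate; Compound dosing: single dose, 10.9 µM nominal final, DMSO 0.8% final.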
ZTA counter: ZTA (EBV) inhibition in EBNA-1 counter-screen; P03206; ZTA-DNA binding, fluorescence polarization; inhibition, % at 11 µM; 0.15% of 320,000 active; AID 2234; in the data active means inhibition above about 33%
Target sequence (P03206 whole entry, looked up): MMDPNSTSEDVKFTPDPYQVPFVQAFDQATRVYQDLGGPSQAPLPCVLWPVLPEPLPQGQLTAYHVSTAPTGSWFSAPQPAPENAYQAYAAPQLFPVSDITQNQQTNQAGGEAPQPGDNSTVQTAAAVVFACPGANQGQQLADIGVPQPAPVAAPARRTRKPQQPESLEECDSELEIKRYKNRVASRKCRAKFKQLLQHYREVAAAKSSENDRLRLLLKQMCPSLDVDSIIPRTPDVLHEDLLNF
Active calls of the source: *; i = inactive; · = not tested or not shown.

SMILES	HCV core dimer	EBNA-1 inhibitor	HCV NS3 hel inh	ZTA counter
O=C(NNC(=O)c1cc2cc3ccccc3nc2s1)c1cccc(Cl)c1	58*	0	2	-2
CCOC(=O)c1ccc(NC(=O)COc2ccc(-n3cnnn3)cc2)cc1	58*	-2	-3	-8
O=C(COC(=O)CCN1C(=O)/C(=C\C=C\c2ccccc2)SC1=S)Nc1cc(F)ccc1F	60*	-9	21	1
Cc1ccc(C)n1-c1ccc(C(=O)O)cc1	-17	-8	30	50*
O=C(CN1C(=O)/C(=C/c2ccccc2)SC1=S)Nc1ncc(Cc2ccccc2)s1	54*	-1	9	7
CN(C)C(=O)N(CCCN1CCOCC1)Cc1cccc2ccccc12	-3	2	-9	-4
N#Cc1ccsc1NC(=O)COC(=O)c1ccc(NC(N)=O)cc1	6	-12	10	5
COc1ccc(/C=N/NC(=O)c2nc(Cl)c(Cl)c(N)c2Cl)cc1COc1ccc(F)cc1F	53*	-6	10	-3
COc1ccc(C2=NN3C(C2)c2ccccc2OC32C(=O)N(C)c3ccccc32)cc1 (stereo not drawn)	65*	-1	1	-4
Cc1ccc(S(=O)(=O)Nc2ccccc2C(=O)OC(C)C(=O)Nc2ccc3ccccc3c2)cc1[N+](=O)[O-] (stereo not drawn)	47*	-8	-18	2
COc1ccccc1C(C)Nc1ccc(S(=O)(=O)N2CCN(C)CC2)cc1[N+](=O)[O-] (stereo not drawn)	·	·	·	-4
O=C(Nc1ccc2c(c1)CCC2)c1cc(S(=O)(=O)N2CCN(c3ccccc3)CC2)ccc1Cl	55*	-6	-2	-10
COc1ccc(Nc2nc(-c3sc(NC(C)=O)nc3C)cs2)cc1	59*	2	2	-3
CC(C)c1nnc(NC(=O)CCC(=O)NCc2ccc(F)cc2)s1	6	7	2	1
Cc1cccc(-n2nc3c(c2NC(=O)c2ccco2)CSC3)c1C	49*	14	6	3
Cc1ccc(N2C(=O)[C@@H]3[C@H](C2=O)C2CCCN2[C@@H]3C(=O)c2ccccc2)cc1 (stereo partly drawn)	58*	3	24	6
O=c1[nH]c(/C=C/c2ccc3c(c2)OCO3)c([N+](=O)[O-])c(=O)[nH]1	7	-10	-3	-6
O=C(Cc1ccc(F)cc1)Nc1ccc(Cl)cn1	-9	-9	-4	-5
Nc1nc(SCC(=O)N2N=C3/C(=C/c4ccco4)CCCC3C2c2ccco2)n[nH]1 (stereo not drawn)	52*	4	14	8
Cc1cc(C)cc(N2Cc3ccccc3C2)c1	62*	2	6	-3
O=C(OC1CCCCC1)c1ccc2c(c1)C1C=CCC1C(C(=O)O)N2 (stereo not drawn)	·	·	40*	·
Brc1cccc(C2Nc3cccc4cccc(c34)N2)c1	8	-9	24	-6
COCCn1nnnc1C(c1cccc(C#N)c1)N1CCCCCC1 (stereo not drawn)	1	7	0	3
CC1CCCC(NC(=O)COC(=O)c2cc(S(=O)(=O)N3CCCCC3)ccc2N2CCOCC2)C1C (stereo not drawn)	14	11	3	5
O=C1COc2ccc(C(=O)COC(=O)/C=C/c3ccc(Br)o3)cc2N1	84*	8	·	2
SMILES	HCV core dimer	EBNA-1 inhibitor	HCV NS3 hel inh	ZTA counter
COc1ccc(CN2CCN(C(C)C)C(CCO)C2)cc1Cn1cncn1 (stereo not drawn)	-3	-8	-5	-12
C=CCn1c(=O)n(C(=O)OCC)c2cc(Br)ccc21	0	3	3	0
COc1ccc(-c2nn(-c3ccccc3)cc2/C=C(\C#N)C(N)=O)cc1[N+](=O)[O-]	54*	-11	2	-14
Cc1ccc(NC(=S)NC2CCSc3ccccc32)cc1C (stereo not drawn)	10	1	-3	15
COc1ccc(C(=O)CC(=O)C(=O)Nc2cccc([N+](=O)[O-])c2C)cc1	-2	-15	34	-4
COc1ccccc1NC(=O)c1ccc(SCC(=O)NCc2ccccc2Cl)c([N+](=O)[O-])c1	53*	27	3	-4
COc1ccccc1Nc1nc(C)nc2c1oc1ccccc12	5	-3	-8	13
O=C(COC(=O)c1ccncc1)Nc1cccc(Cl)c1	46*	-2	7	-7
CC1CCN(S(=O)(=O)c2ccc(NC(=O)Cc3cccs3)cc2)CC1	65*	-11	5	-3
CCN(CC)c1ccc(/C=C2\C(=N)N3N=C(CC(=O)N4CCOCC4)SC3=NC2=O)cc1	-2	2	15	-1
CC1Cc2ccccc2N1Cc1nc2scc(-c3cccs3)c2c(=O)[nH]1 (stereo not drawn)	55*	2	28	-5
CCOc1ccc(CNc2ccc(N3CCCC3)cc2)cc1	2	79*	13	86*
O=C(C1CC1)N1CCN(c2ccc(O)cc2)CC1	-12	-7	4	-1
C#CCOCCOCCOCCNc1nc(N2CCN(C(=O)CCCCCCCCCCNC(=O)[C@@H](CCSC)n3cc(CCO)nn3)CC2)nc(N2CCN(C(=O)CCCCCCCCCCNC(=O)[C@H](CO)n3cc(CCCCCN)nn3)CC2)n1	6	-6	·	4
C=COC(=O)CSc1snc(SCC(=O)OC)c1C#N	89*	4	6	-5
CC(=O)C1=C(C)NC(SCC(=O)c2ccc(-c3ccccc3)cc2)=C(C#N)C1c1cccnc1 (stereo not drawn)	3	36*	-14	4
COc1ccccc1CNC(=O)[C@H](C)NC(=O)C1CCN(C(=O)[C@H](CCSC)NC(=O)OC(C)(C)C)CC1	1	2	-13	-3
CCOC(=O)c1c(-c2ccco2)csc1NC(=O)COC(=O)c1cnccn1	67*	-13	·	2
Cc1cccc(C(=O)c2c(N)sc3c2CCCC3)c1	49*	10	26	-2
O=[N+]([O-])c1ccc(/C([O-])=C(/C(=S)NCc2ccco2)[n+]2ccccc2)cc1	52*	2	6	-14
COc1cc(CNc2ccc(N3CCCC3)cc2)cc(Cl)c1OC	-4	111*	32	127*
COc1ccc(CCn2c(C)ccc2C)cc1OC	47*	-11	10	17
Cc1ccc(C)c(N2CCN(C(=O)c3ccc(Cn4c(=S)[nH]c5ccc(N6CCOCC6)cc5c4=O)cc3)CC2)c1	48*	-8	9	-14
Cc1ccc(C2(c3ccccc3)NC(=O)N(CC(=O)N(C)C3CCS(=O)(=O)C3)C2=O)cc1C (stereo not drawn)	·	·	·	-24
COC(=O)c1c(C)oc2ccc(N(C(=O)c3ccncc3)S(=O)(=O)c3ccc4ccccc4c3)cc12	11	14	-21	-1
SMILES	HCV core dimer	EBNA-1 inhibitor	HCV NS3 hel inh	ZTA counter
O=C1OC2(c3ccccc31)c1cc(I)c(O)c(I)c1Oc1c2cc(I)c(O)c1I	i	22	·	19
CCc1nc2c(sc3nc4c(cc32)COC(C)(C)C4)c(=O)n1Cc1ccccc1	3	0	-5	4
COC/C=C/C1=CC2=CC(=O)C(C)(OC(=O)c3cnc4ccccc4n3)C(=O)C2=CN1c1ccccc1 (stereo not drawn)	28	3	·	-12
Cc1ccc(N2NC(=O)/C(=C/c3ccc(-c4ccc(Cl)c(C(=O)O)c4)o3)C2=O)cc1	-9	-1	33	-10
COc1ccc(-c2nn(-c3ccccc3)cc2C(=O)Nc2cccc(C(=O)O)c2)cc1[N+](=O)[O-]	17	3	6	6
Cc1cccc2sc(NC(=O)C3CCN(S(=O)(=O)c4cc([N+](=O)[O-])ccc4Cl)CC3)nc12	49*	14	0	-8
O=c1cc(CSc2nnc(-c3cccs3)n2Cc2ccccc2)nc2sc3ccccc3n12	60*	0	0	-6
